Results on 92 compounds are retold here after ChEMBL document CHEMBL4229399, “Discovery and optimization of aspartate aminotransferase 1 inhibitors to target redox balance in pancreatic ductal adenocarcinoma” (Bioorg Med Chem Lett, 2018).

Bounds are passed on as bounds.

In this assay the target is Aspartate aminotransferase, cytoplasmic (Homo sapiens, UniProt P17174). In words: Inhibition of GOT1 (unknown origin) using aspartate and alpha-ketoglutarate as substrate after 20 mins by MDH1 enzyme-coupled fluorescence assay. In short, it runs like this: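 Oxaloacetate from GOT1 (~1 nM) is reduced by MDH1 (0.3 µg/mL final) using NADH (250 µM final). Loss of NADH fluorescence is read at 340/445 nm. Substrates aspartate 4 mM and alpha-ketoglutarate 0.5 mM. Buffer: 100 mM HEPES, 100 mM KCl. Incubated 20 min at 37 °C. Mean of n = 3.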
Sequence of Aspartate aminotransferase, cytoplasmic (P17174 whole entry): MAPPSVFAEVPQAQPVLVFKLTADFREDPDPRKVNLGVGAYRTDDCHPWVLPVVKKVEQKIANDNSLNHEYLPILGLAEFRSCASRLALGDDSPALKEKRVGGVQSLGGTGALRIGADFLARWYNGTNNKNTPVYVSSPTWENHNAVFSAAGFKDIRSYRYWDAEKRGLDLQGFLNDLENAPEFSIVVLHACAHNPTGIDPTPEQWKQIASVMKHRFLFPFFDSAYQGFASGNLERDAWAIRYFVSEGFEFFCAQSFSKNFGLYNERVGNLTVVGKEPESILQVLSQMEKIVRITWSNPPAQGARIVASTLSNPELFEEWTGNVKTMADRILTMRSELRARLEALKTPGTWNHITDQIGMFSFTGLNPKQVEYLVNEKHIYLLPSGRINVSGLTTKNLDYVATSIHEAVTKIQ
As to `O=C(Nc1c(Cl)cccc1Cl)N1CCN(c2cccc3[nH]ccc23)CC1`, the IC50 is over 100 µM.

As for `O=C(Nc1cccc2ncsc12)N1CCN(c2cccc3[nH]ccc23)CC1`, the IC50 is over 100 µM.

`O=C(Nc1cncnc1)N1CCN(c2cccc3[nH]ccc23)CC1`: the IC50 was over 100 µM.

The compound `Cc1cc(C)cc(NC(=O)N2CCN(c3cccc4[nH]ccc34)CC2)c1` yielded a concentration for half-maximal inhibition (IC50) of 64 µM.

`O=C(Nc1ccc(Cl)cc1)N1CCN(c2ccncc2)CC1` returned an IC50 of over 100 µM.

`Cc1ccc(N2CCN(C(=O)Nc3ccccc3)CC2)c2cc[nH]c12` registered an IC50 of 41 µM.

As to `O=C(Nc1cc(Cl)ccc1Cl)N1CCN(c2cccc3[nH]ccc23)CC1`, the IC50 is over 100 µM.

For the compound `CS(=O)(=O)N1CCN(C(=O)Nc2ccccc2)CC1`, the IC50 is over 100 µM.

The compound `O=C(Nc1cccc(Cl)c1Cl)N1CCN(c2cccc3[nH]ccc23)CC1` showed an IC50 of over 100 µM.

`O=C(NCCc1c[nH]c2ccccc12)Nc1ccc(Cl)cc1Cl`: half-maximal inhibition (IC50) required 32 µM.

On to `O=C(NCCc1c[nH]c2ccccc12)Nc1ccc(OC(F)(F)F)cc1`, for which the IC50 is 63 µM.

Compound `Cc1cccc(NC(=O)N2CCN(c3cccc4[nH]ccc34)CC2)c1` came in with a half-inhibitory concentration (IC50) of over 100 µM.

`N#Cc1ccc(NC(=O)N2CCN(c3cccc4[nH]ccc34)CC2)cc1` displayed an IC50 of 21 µM.

For `O=C(Nc1cc(Cl)cc(Cl)c1)N1CCN(c2cccc3[nH]ccc23)CC1`, the midpoint of inhibition, the IC50, lay at 22 µM.

In turn, `COc1ccc(OC)c(NC(=O)N2CCN(c3cccc4[nH]ccc34)CC2)c1` displayed an IC50 of over 100 µM.

For `Cc1ccccc1NC(=O)N1CCN(c2cccc3[nH]ccc23)CC1`, the IC50 is over 100 µM.

Take `CNC(=O)c1ccc(NC(=O)N2CCN(c3cccc4[nH]ccc34)CC2)cc1`: the IC50 was over 100 µM.

As to `Cc1cccc(NC(=O)N2CCN(c3cccc4[nH]ccc34)CC2)c1C`, the IC50 is over 100 µM.

`O=C(Nc1cccc(Cl)c1)N1CCN(c2cccc3[nH]ccc23)CC1` displayed an IC50 of 52 µM.

As to `O=C(Nc1ccccc1)N1CCN(c2ccccc2)CC1`, the IC50 was over 100 µM.

Regarding `O=C(Nc1cccc(C(F)(F)F)c1)N1CCN(c2ccncc2)CC1`, the IC50 is over 100 µM.

On to `O=C(Nc1ccc(C(F)(F)F)cc1)N1CCN(c2cccc3[nH]ccc23)CC1`, for which half-maximal inhibition (IC50) required 16 µM.

`O=C(Nc1cccnc1)N1CCN(c2cccc3[nH]ccc23)CC1` showed a concentration for half-maximal inhibition (IC50) of over 100 µM.

`O=C(Nc1ccccc1)N1CCN(c2cccc3ncccc23)CC1` registered an IC50 of over 100 µM.

For `O=C(c1ccccc1)c1ccc(NC(=O)N2CCN(c3cccc4[nH]ccc34)CC2)cc1`, inhibition was half-maximal at 43 µM (IC50).

The compound `O=C(CCC(=O)Nc1c[nH]c2ccccc12)Nc1ccccc1` displayed an IC50 of over 100 µM.

`COc1cccc(N2CCN(C(=O)Nc3ccccc3)CC2)c1` gave an IC50 of over 100 µM.

As to `O=C(Nc1ccccc1)N1CCN(c2ccncc2)CC1`, the IC50 was over 100 µM.

Take `CC(C)NC(=O)N1CCN(c2cccc3[nH]ccc23)CC1`: the IC50 was over 100 µM.

Take `O=C(Nc1ccncn1)N1CCN(c2cccc3[nH]ccc23)CC1`: the IC50 is over 100 µM.

`O=C(CCc1ccccc1)N1CCN(c2cccc3[nH]ccc23)CC1`: the IC50 was over 100 µM.

Regarding `COc1ccc(NC(=O)N2CCN(c3cccc4[nH]ccc34)CC2)c(OC)c1`, the IC50 is over 100 µM.

In turn, `COc1ccccc1N1CCN(C(=O)Nc2ccccc2)CC1` registered an IC50 of over 100 µM.

`O=C(NCCc1c[nH]c2ccccc12)Nc1cccc(C(F)(F)F)c1` returned an IC50 of 62 µM.

`O=C(Nc1cccc(Oc2ccccc2)c1)N1CCN(c2cccc3[nH]ccc23)CC1`: half-maximal inhibition (IC50) required 39 µM.

For the compound `Cc1ccc(C)c(NC(=O)N2CCN(c3cccc4[nH]ccc34)CC2)c1`, the IC50 was over 100 µM.

As to `O=C(Nc1ccc(C(F)(F)F)cc1)N1CCN(c2ccncc2)CC1`, the IC50 was over 100 µM.

In the case of `O=C(Nc1ccccc1)N1CCN(c2cc(Cl)cc3[nH]ccc23)CC1`, the midpoint of inhibition, the IC50, lay at 46 µM.

For the compound `O=C(Nc1cccc2cccnc12)N1CCN(c2cccc3[nH]ccc23)CC1`, the IC50 is over 100 µM.

The compound `N#Cc1cccc(NC(=O)N2CCN(c3cccc4[nH]ccc34)CC2)c1` gave an IC50 of over 100 µM.

`CC(=O)N1CCN(C(=O)Nc2ccccc2)CC1` registered an IC50 of over 100 µM.

Regarding `COc1ccccc1NC(=O)N1CCN(c2cccc3[nH]ccc23)CC1`, the IC50 was over 100 µM.

`CNC(=O)c1cccc(NC(=O)N2CCN(c3cccc4[nH]ccc34)CC2)c1` displayed an IC50 of over 100 µM.

For the compound `Cc1ccc2[nH]ccc2c1N1CCN(C(=O)Nc2ccccc2)CC1`, the IC50 is over 100 µM.

For the compound `O=C(Nc1ccc(Cl)cc1)N1CCN(c2cccc3[nH]ccc23)CC1`, the IC50 was found to be 8.2 µM.

`O=C(NCCc1c[nH]c2ccccc12)Nc1ccccc1` displayed an IC50 of over 100 µM.

`O=C(Nc1ccc(OC(F)(F)F)cc1)N1CCN(c2cccc3[nH]ccc23)CC1` returned an IC50 of 36 µM.

`O=C(Nc1ccc(Cc2ccccc2)cc1)N1CCN(c2cccc3[nH]ccc23)CC1` had an IC50 of over 100 µM.

In turn, `O=C(Nc1ccccc1Cl)N1CCN(c2cccc3[nH]ccc23)CC1` gave an IC50 of over 100 µM.

For the compound `CN1CCN(C(=O)Nc2ccccc2)CC1`, the IC50 was over 100 µM.

On to `O=C(NCc1ccc(Cl)cc1)N1CCN(c2cccc3[nH]ccc23)CC1`, for which the IC50 was over 100 µM.

`CNC(=O)N1CCN(c2cccc3[nH]ccc23)CC1` returned an IC50 of over 100 µM.

The compound `CC(C)CNC(=O)N1CCN(c2cccc3[nH]ccc23)CC1` returned an IC50 of over 100 µM.

Regarding `CCN1CCN(C(=O)Nc2ccccc2)CC1`, the IC50 is over 100 µM.

`O=C(Nc1ccccc1)N1CCN(Cc2cncs2)CC1` returned a half-inhibitory concentration (IC50) of over 100 µM.

For `COc1cccc(NC(=O)N2CCN(c3cccc4[nH]ccc34)CC2)c1`, the IC50 is over 100 µM.

Compound `Cc1cc(N2CCN(C(=O)Nc3ccccc3)CC2)c2cc[nH]c2c1` displayed an IC50 of over 100 µM.

As to `O=C(Nc1ccnnc1)N1CCN(c2cccc3[nH]ccc23)CC1`, the IC50 is over 100 µM.

`N#Cc1ccccc1NC(=O)N1CCN(c2cccc3[nH]ccc23)CC1`: the IC50 was over 100 µM.

`O=C(Nc1cccc(C(F)(F)F)c1)N1CCN(c2cccc3[nH]ccc23)CC1` showed an IC50 of 14 µM.

For the compound `O=C(Nc1ccc(Br)cc1)N1CCN(c2cccc3[nH]ccc23)CC1`, the midpoint of inhibition, the IC50, lay at 16 µM.

For `O=C(Nc1ccccc1)N1CCN(c2ccc(Cl)c3[nH]ccc23)CC1`, the IC50 is over 100 µM.

Compound `Cc1cccc(C)c1NC(=O)N1CCN(c2cccc3[nH]ccc23)CC1` came in with an IC50 of over 100 µM.

The compound `O=C(NCCc1c[nH]c2ccccc12)Nc1ccc(C(F)(F)F)cc1` yielded an IC50 of 39 µM.

Compound `Cc1ccc(NC(=O)N2CCN(c3cccc4[nH]ccc34)CC2)cc1` showed an IC50 of over 100 µM.

For `O=C(NCCc1c[nH]c2ccccc12)Nc1ccc(Cl)c(Cl)c1`, the IC50 is 36 µM.

`O=C(c1ccccc1)N1CCN(c2cccc3[nH]ccc23)CC1` displayed an IC50 of over 100 µM.

On to `O=C(Nc1ccccc1)N1CCN(c2cccc3cnccc23)CC1`, for which the IC50 was over 100 µM.

In turn, `O=C(Nc1ccc(Cl)cc1Cl)N1CCN(c2cccc3[nH]ccc23)CC1` came in with an IC50 of 56 µM.

In the case of `COc1ccc(NC(=O)N2CCN(c3cccc4[nH]ccc34)CC2)cc1`, the IC50 amounted to 25 µM.

`CC(=O)c1ccc(NC(=O)N2CCN(c3cccc4[nH]ccc34)CC2)cc1` gave an IC50 of 16 µM.

As for `COc1cccc(OC)c1NC(=O)N1CCN(c2cccc3[nH]ccc23)CC1`, the IC50 was over 100 µM.

Compound `O=C(OCc1ccccc1)N1CCN(c2cccc3[nH]ccc23)CC1` gave an IC50 of over 100 µM.

For `CC(C)N1CCN(C(=O)Nc2ccccc2)CC1`, the IC50 is over 100 µM.

In the case of `O=C(NCCc1c[nH]c2ccccc12)Nc1cccc(Br)c1`, the IC50 amounted to 28 µM.

`COc1ccc(NC(=O)N2CCN(c3cccc4[nH]ccc34)CC2)cc1OC`: the IC50 is over 100 µM.

As for `COc1c(C)cccc1NC(=O)N1CCN(c2cccc3[nH]ccc23)CC1`, the IC50 is over 100 µM.

In turn, `COc1ccc(N2CCN(C(=O)Nc3ccccc3)CC2)cc1` had an IC50 of over 100 µM.

On to `Cc1ccc(NC(=O)N2CCN(c3cccc4[nH]ccc34)CC2)c(C)c1`, for which the IC50 was over 100 µM.

For `O=C(Nc1ccncc1)N1CCN(c2cccc3[nH]ccc23)CC1`, the IC50 was over 100 µM.

In turn, `O=C(Nc1ccccc1C(F)(F)F)N1CCN(c2cccc3[nH]ccc23)CC1` came in with an IC50 of over 100 µM.

`O=C(Nc1ccccn1)N1CCN(c2cccc3[nH]ccc23)CC1` gave an IC50 of over 100 µM.

`Cc1ccc(NC(=O)N2CCN(c3cccc4[nH]ccc34)CC2)cc1C` had an IC50 of over 100 µM.

In the case of `O=C(NCCc1c[nH]c2ccccc12)Nc1ccc(Cl)cc1`, 36 µM corresponded to half-maximal inhibition (IC50).

`O=C(Nc1ccc2scnc2c1)N1CCN(c2cccc3[nH]ccc23)CC1` gave an IC50 of 76 µM. This IC50 lies about 2.1-fold higher than the previous one.

With `O=C(Cc1ccccc1)N1CCN(c2cccc3[nH]ccc23)CC1`, the IC50 was over 100 µM.

`O=C(Nc1ccc2ncccc2c1)N1CCN(c2cccc3[nH]ccc23)CC1` came in with an IC50 of over 100 µM.

As to `O=C(NCc1ccccc1)N1CCN(c2cccc3[nH]ccc23)CC1`, the IC50 is over 100 µM.

On to `O=C(NCCc1c[nH]c2ccccc12)Nc1ccc(Br)cc1`, for which the IC50 amounted to 67 µM. This lies in the double-digit micromolar range.

Compound `O=C(NCCc1c[nH]c2ccccc12)Nc1ccccc1-c1ccccc1` showed an IC50 of 34 µM.

On to `COc1cc(NC(=O)N2CCN(c3cccc4[nH]ccc34)CC2)cc(OC)c1`, for which the IC50 was over 100 µM.

As for `O=C(Nc1ccccc1)N1CCN(c2cccc3[nH]ncc23)CC1`, the IC50 is over 100 µM.

Broadly, the IC50 is the point on the concentration scale where inhibition reaches its midpoint. Lower therefore signals greater potency.
